The target in series [1] is Activin receptor type-1B (Homo sapiens) (UniProt P36896). Put plainly: Binding affinity to wild-type human ACVR1B (S187 to I505 residues) expressed in bacterial expression system assessed as residual binding level at 1 uM by Kinomescan method relative to control.
Series [2] deals with Mitogen-activated protein kinase 11 (Homo sapiens) (UniProt Q15759). The series is described as follows: Binding affinity to wild-type human full length p38-beta (M1 to Q364 residues) expressed in bacterial expression system assessed as residual binding level at 1 uM by Kinomescan method relative to control.
For series [3], the target named is Membrane-associated tyrosine- and threonine-specific cdc2-inhibitory kinase (Homo sapiens) (UniProt Q99640). The series is described as follows: Binding affinity to wild-type human partial length PKMYT1 (A88 to G366 residues) expressed in bacterial expression system assessed as residual binding level at 1 uM by Kinomescan method relative to control.
Series [4] deals with Testis-specific serine/threonine-protein kinase 1 (Homo sapiens) (UniProt Q9BXA7). The series is described as follows: Binding affinity to wild-type human full length TSSK1B (M1 to Q367 residues) expressed in bacterial expression system assessed as residual binding level at 1 uM by Kinomescan method relative to control.
Series [5] addresses Protein kinase C iota type (Homo sapiens) (UniProt P41743). Put plainly: Binding affinity to wild-type human partial length PRKCI (H215 to V587 residues) expressed in mammalian expression system assessed as residual binding level at 1 uM by Kinomescan method relative to control.
Series [6] has as its target Protein kinase C epsilon type (Homo sapiens) (UniProt Q02156). Put plainly: Binding affinity to wild-type human partial length PRKCE (A378 to P737 residues) expressed in mammalian expression system assessed as residual binding level at 1 uM by Kinomescan method relative to control.
The target of series [7] is Vascular endothelial growth factor receptor 2 (Homo sapiens) (UniProt P35968). The series is described as follows: Binding affinity to wild-type human partial length VEGFR2 (R787 to P1253 residues) expressed in mammalian expression system assessed as residual binding level at 1 uM by Kinomescan method relative to control.
In series [8] the target is Receptor-type tyrosine-protein kinase FLT3 (Homo sapiens) (UniProt P36888). Put plainly: Binding affinity to wild-type human partial length FLT3 (V592 to Y969 residues) expressed in bacterial expression system assessed as residual binding level at 1 uM by Kinomescan method relative to control.
For series [9], the target named is Mitogen-activated protein kinase 7 (Homo sapiens) (UniProt Q13164). Put plainly: Binding affinity to wild-type human partial length ERK5 (M1 to A409 residues) expressed in bacterial expression system assessed as residual binding level at 1 uM by Kinomescan method relative to control.
In series [10] the test system is Proto-oncogene tyrosine-protein kinase receptor Ret (Homo sapiens), P07949 [V804L]. The series is described as follows: Binding affinity to human partial length RET V804L mutant (E713 to D1014 residues) expressed in bacterial expression system assessed as residual binding level at 1 uM by Kinomescan method relative to control. The essentials: (§1)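 Kinome-wide selectivity panel run by the KINOMEscan method, with the test compound at a single concentration of 1 μM. Wild-type and mutant kinases were profiled in the same screen.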

Series [11] concerns the target NUAK family SNF1-like kinase 2 (Homo sapiens) (UniProt Q9H093). Put plainly: Binding affinity to wild-type human partial length SNARK (P22 to A333 residues) expressed in mammalian expression system assessed as residual binding level at 1 uM by Kinomescan method relative to control.
Series [12] deals with Serine/threonine-protein kinase PAK 5 (Homo sapiens) (UniProt Q9P286). Put plainly: Binding affinity to wild-type human partial length PAK7 (Y400 to H719 residues) expressed in bacterial expression system assessed as residual binding level at 1 uM by Kinomescan method relative to control.
Series [13] concerns the target Serine/threonine-protein kinase SIK3 (Homo sapiens) (UniProt Q9Y2K2). The series is described as follows: Binding affinity to wild-type human partial length QSK (A90 to L395 residues) expressed in mammalian expression system assessed as residual binding level at 1 uM by Kinomescan method relative to control.
Series [14] concerns the target Serine/threonine-protein kinase PLK4 (Homo sapiens) (UniProt O00444). The series is described as follows: Binding affinity to wild-type human partial length PLK4 (M1 to S273 residues) expressed in mammalian expression system assessed as residual binding level at 1 uM by Kinomescan method relative to control.
For series [15], the target named is Serine/threonine-protein kinase VRK2 (Homo sapiens) (UniProt Q86Y07). The series is described as follows: Binding affinity to wild-type human partial length VRK2 (M1 to T336 residues) expressed in mammalian expression system assessed as residual binding level at 1 uM by Kinomescan method relative to control.
Series [16] concerns the target Phosphorylase b kinase gamma catalytic chain, liver/testis isoform (Homo sapiens) (UniProt P15735). Put plainly: Binding affinity to wild-type human partial length PHKG2 (M1 to W300 residues) expressed in bacterial expression system assessed as residual binding level at 1 uM by Kinomescan method relative to control.
Series [17] deals with Serine/threonine-protein kinase WNK3 (Homo sapiens) (UniProt Q9BYP7). The series is described as follows: Binding affinity to wild-type human partial length WNK3 (M1 to D434 residues) expressed in mammalian expression system assessed as residual binding level at 1 uM by Kinomescan method relative to control.
Series [18] has as its system Tyrosine-protein kinase ABL1 (Homo sapiens), P00519 [Q252H]. Put plainly: Binding affinity to human non-phosphorylated ABL1 Q252H mutant (S229 to K512 residues) expressed in mammalian expression system assessed as residual binding level at 1 uM by Kinomescan method relative to control. The essentials: as §1
The nature of series [19]: Half life in mouse at 2 mg/kg, iv. The series is classed as ADME, organism-based. The following applies: in vivo.
The test system of series [20] is Epidermal growth factor receptor (Homo sapiens), P00533 [UNDEFINED MUTATION]. Put plainly: Binding affinity to human partial length EGFR E746-A750del mutant expressed in bacterial expression system assessed as residual binding level at 1 uM by Kinomescan method relative to control. In short, it runs like this: as §1
In series [21] the target is Tyrosine-protein kinase Srms (Homo sapiens) (UniProt Q9H3Y6). Put plainly: Binding affinity to wild-type human partial length SRMS (L208 to P488 residues) expressed in mammalian expression system assessed as residual binding level at 1 uM by Kinomescan method relative to control.
The target in series [22] is Ephrin type-A receptor 8 (Homo sapiens) (UniProt P29322). Put plainly: Binding affinity to wild-type human partial length EPHA8 (Q608 to C920 residues) expressed in bacterial expression system assessed as residual binding level at 1 uM by Kinomescan method relative to control.
In series [23] the target is Serine/threonine-protein kinase PRP4 homolog (Homo sapiens) (UniProt Q13523). The series is described as follows: Binding affinity to wild-type human partial length PRP4 (D657 to I1007 residues) expressed in bacterial expression system assessed as residual binding level at 1 uM by Kinomescan method relative to control.
The target in series [24] is Ribosomal protein S6 kinase alpha-6 (Homo sapiens) (UniProt Q9UK32). Put plainly: Binding affinity to wild-type human partial length N-terminal RSK4 kinase domain 1 (M1 to E397 residues) expressed in mammalian expression system assessed as residual binding level at 1 uM by Kinomescan method relative to control.

By half-life is commonly meant the time needed for the level to fall by half in the phase considered. Read a low half-life as fast loss.

Each structure is given as a SMILES string.

Chain of Serine/threonine-protein kinase VRK2 (Homo sapiens) (Q86Y07 whole entry, the tested form may be a part, canonical isoform): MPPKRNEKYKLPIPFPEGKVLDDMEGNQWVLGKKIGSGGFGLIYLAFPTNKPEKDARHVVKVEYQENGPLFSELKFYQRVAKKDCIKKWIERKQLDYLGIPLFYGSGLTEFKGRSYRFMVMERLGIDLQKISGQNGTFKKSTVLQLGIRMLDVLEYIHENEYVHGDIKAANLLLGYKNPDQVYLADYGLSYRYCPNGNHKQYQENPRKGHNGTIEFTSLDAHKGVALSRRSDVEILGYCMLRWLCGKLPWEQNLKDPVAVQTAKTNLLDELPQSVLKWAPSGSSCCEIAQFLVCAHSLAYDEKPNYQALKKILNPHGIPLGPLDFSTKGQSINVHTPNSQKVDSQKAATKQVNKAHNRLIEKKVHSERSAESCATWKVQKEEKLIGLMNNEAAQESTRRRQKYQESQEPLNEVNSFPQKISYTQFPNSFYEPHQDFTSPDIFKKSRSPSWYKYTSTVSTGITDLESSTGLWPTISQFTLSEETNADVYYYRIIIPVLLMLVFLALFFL
Chain of Serine/threonine-protein kinase PLK4 (Homo sapiens) (O00444 whole entry, the tested form may be a part): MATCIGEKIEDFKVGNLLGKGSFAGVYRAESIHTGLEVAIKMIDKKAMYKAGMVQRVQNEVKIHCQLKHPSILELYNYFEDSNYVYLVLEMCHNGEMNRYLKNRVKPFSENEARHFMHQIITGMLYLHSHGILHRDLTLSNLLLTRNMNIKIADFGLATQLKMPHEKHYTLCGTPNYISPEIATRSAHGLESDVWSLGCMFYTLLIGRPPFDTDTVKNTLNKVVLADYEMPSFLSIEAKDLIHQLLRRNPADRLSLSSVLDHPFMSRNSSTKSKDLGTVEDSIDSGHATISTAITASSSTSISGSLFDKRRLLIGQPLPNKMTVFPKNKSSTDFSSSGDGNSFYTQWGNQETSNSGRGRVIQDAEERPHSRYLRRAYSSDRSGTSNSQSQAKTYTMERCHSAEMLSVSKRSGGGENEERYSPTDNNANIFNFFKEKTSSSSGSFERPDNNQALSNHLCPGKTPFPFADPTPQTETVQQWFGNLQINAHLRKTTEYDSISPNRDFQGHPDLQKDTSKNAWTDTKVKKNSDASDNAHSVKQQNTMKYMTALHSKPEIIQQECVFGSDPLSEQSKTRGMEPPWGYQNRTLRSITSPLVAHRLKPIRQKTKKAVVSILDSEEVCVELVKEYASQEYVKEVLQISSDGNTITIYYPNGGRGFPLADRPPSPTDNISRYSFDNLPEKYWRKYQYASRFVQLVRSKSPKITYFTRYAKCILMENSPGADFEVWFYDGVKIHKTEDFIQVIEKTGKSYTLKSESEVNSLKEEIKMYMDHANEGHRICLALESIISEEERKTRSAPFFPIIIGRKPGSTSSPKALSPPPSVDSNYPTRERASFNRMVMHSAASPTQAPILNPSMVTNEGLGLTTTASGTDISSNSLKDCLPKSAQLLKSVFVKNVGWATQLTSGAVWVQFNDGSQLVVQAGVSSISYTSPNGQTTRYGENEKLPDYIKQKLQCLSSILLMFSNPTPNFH
Chain of Serine/threonine-protein kinase PAK 5 (Homo sapiens) (Q9P286 whole entry, looked up, the tested form may be a part): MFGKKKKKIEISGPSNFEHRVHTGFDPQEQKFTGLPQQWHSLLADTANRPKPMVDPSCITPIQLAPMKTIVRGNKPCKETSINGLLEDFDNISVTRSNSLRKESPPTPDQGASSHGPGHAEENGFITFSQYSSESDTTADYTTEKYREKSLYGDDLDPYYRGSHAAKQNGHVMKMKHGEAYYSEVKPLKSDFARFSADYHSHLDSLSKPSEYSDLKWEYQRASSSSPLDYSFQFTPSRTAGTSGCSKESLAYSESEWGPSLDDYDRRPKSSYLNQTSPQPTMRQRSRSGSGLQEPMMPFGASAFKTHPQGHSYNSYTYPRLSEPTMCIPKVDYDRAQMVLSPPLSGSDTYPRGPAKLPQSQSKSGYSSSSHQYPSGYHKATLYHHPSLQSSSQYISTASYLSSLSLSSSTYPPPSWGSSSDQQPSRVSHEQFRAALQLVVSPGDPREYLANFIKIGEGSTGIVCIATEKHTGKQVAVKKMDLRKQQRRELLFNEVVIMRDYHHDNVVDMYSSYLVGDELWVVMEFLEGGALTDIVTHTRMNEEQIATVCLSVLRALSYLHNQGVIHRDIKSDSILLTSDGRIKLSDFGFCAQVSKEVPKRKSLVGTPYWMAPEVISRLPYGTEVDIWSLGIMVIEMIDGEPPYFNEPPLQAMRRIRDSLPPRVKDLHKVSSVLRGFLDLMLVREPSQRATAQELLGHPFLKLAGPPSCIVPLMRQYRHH
Chain of Serine/threonine-protein kinase PRP4 homolog (Homo sapiens) (Q13523 whole entry, the tested form may be a part): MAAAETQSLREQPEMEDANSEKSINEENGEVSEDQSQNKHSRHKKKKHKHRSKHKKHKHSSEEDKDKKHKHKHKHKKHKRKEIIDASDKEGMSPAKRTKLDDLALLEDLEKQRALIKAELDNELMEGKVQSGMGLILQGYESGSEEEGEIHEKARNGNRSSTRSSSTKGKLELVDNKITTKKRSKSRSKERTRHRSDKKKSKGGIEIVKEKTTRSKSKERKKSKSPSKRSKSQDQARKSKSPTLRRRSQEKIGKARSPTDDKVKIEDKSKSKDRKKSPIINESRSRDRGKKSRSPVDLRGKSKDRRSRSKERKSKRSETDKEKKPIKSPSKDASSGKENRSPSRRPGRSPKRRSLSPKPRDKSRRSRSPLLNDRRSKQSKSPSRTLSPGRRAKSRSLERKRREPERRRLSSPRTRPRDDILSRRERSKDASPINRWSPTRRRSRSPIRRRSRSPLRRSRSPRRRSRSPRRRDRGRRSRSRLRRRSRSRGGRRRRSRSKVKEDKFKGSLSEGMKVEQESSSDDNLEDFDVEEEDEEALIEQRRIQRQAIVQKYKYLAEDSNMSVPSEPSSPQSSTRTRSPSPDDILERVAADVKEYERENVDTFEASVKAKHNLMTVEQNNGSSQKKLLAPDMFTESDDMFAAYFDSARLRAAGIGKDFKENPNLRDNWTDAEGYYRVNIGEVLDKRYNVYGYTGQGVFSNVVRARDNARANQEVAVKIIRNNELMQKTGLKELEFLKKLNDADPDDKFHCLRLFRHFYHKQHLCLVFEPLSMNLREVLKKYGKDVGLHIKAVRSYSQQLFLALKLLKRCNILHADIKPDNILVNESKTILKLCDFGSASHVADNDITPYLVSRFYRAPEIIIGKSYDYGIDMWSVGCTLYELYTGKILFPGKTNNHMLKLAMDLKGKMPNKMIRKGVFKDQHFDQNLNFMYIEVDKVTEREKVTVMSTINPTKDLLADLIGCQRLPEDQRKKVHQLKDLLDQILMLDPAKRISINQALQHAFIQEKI
Chain of Ephrin type-A receptor 8 (Homo sapiens) (P29322 whole entry, the tested form may be a part): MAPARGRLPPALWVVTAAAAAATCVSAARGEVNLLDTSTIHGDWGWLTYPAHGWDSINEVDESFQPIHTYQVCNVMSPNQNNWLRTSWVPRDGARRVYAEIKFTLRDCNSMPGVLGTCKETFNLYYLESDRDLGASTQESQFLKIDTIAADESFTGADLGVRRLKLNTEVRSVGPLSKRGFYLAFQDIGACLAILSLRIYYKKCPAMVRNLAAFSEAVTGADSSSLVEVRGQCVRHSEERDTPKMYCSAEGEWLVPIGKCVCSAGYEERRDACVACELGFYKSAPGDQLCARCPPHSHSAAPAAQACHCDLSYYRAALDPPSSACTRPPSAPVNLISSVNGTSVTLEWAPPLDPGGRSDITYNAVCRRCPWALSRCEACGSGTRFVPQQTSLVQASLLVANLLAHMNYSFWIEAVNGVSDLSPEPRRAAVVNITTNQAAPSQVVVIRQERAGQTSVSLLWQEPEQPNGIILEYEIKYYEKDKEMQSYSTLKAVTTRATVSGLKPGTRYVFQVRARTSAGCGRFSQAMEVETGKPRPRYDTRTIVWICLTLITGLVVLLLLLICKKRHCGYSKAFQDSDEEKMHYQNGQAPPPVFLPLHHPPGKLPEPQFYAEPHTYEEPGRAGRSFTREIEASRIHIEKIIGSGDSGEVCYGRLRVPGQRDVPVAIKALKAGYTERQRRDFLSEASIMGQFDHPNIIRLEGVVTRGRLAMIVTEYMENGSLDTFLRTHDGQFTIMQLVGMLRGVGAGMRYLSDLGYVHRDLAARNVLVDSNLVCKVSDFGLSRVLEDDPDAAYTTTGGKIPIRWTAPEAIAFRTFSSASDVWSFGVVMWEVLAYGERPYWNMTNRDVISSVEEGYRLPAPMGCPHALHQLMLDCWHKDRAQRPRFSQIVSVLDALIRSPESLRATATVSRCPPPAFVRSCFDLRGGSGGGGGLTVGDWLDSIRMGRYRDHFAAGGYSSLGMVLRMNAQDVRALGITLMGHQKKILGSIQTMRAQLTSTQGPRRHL
Chain of Mitogen-activated protein kinase 11 (Homo sapiens) (Q15759 whole entry, the tested form may be a part): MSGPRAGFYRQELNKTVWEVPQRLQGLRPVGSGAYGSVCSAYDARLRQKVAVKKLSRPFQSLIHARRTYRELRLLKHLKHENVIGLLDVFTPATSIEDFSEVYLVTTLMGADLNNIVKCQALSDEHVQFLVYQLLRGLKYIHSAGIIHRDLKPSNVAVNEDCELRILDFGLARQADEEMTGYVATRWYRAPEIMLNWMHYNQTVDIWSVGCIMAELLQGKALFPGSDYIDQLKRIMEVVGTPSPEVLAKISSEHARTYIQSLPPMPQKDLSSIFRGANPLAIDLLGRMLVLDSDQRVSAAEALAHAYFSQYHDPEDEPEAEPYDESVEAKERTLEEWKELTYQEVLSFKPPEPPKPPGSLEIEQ
Chain of Activin receptor type-1B (Homo sapiens) (P36896 whole entry, the tested form may be a part): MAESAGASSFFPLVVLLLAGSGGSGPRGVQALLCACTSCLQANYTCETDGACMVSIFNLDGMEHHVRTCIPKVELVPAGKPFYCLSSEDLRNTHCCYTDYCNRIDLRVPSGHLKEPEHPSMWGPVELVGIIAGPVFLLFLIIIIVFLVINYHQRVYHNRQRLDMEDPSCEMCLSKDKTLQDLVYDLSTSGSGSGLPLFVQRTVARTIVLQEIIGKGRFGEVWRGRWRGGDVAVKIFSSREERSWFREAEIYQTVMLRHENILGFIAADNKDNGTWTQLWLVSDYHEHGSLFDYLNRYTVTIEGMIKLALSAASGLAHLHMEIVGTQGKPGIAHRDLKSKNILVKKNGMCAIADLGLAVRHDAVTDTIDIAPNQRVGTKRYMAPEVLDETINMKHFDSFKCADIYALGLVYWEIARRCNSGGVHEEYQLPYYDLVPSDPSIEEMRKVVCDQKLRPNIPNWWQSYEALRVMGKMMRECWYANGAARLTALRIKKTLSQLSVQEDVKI

Consider `C=CC(=O)Nc1cc(Nc2ncc(Cl)c(Nc3ccccc3S(=O)(=O)C(C)C)n2)c(OC)cc1N(C)CCN(C)C`, for which the Activity in series [1] was 16%; in series [2], 96%; in series [3], 80%; in series [4], 12%; in series [5], 73%; in series [6] it was 99%. Moreover, the Activity in series [7] is 42%; in series [8] it was 3.1%; in series [9], 37%; in series [10], 14%; in [11], 1.2%; in series [12] it was 79%. Further, the Activity in [13] came to 61%; in series [14], 0.35%; in series [15] it was 98%; in series [16] it was 10%; in series [17], 100%; in series [18], 1.9%. The Activity in [20] turned out to be 12%; in [21], 6.5%; in [22], 97%; in series [23], 82%; in series [24], 15%. For the same molecule, the half-life in series [19] was 1.25 h.

(Values after ChEMBL document CHEMBL4382192, “Discovery of a potent dual ALK and EGFR T790M inhibitor” (Eur J Med Chem, 2017).)
